ChEMBL document CHEMBL4024768, “Discovery and Optimization of Thiazolidinyl and Pyrrolidinyl Derivatives as Inhaled PDE4 Inhibitors for Respiratory Diseases” (J Med Chem, 2017)

Key:
[1] = Protein binding in human plasma at 5 uM after 5 hrs by LC-MS/MS analysis; type: ADME, cell-free; details: read-out: PPB (converted)
[2] = Inhibition of PDE4 in human U937 cell lysates assessed as residual cAMP after 2.5 mins by LANCE assay
[3] = Inhibition of PDE4 in human PBMC assessed as reduction in LPS-induced TNFalpha release after 18 hrs by quantitative ELISA
[4] = Apparent permeability across apical to basolateral side in human Caco2 cells at 10 uM after 2 hrs by LC-MS/MS analysis; type: ADME, cell-based; details: Caco-2
[5] = Apparent permeability across basolateral to apical side in human Caco2 cells at 10 uM after 2 hrs by LC-MS/MS analysis; type: ADME, cell-based; details: Caco-2
[6] = Intrinsic clearance in human liver microsomes at 1 uM measured after 60 mins in presence NADPH by LC-MS/MS analysis; type: ADME, microsome; details: read-out: CLH
Outline: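 Compound at 1 μM with human liver microsomes (0.8 mg protein/mL) in Dulbecco's buffer pH 7.4, 1 mM NADPH, 37 °C, in duplicate. Sampled at 0, 5, 10, 20, 30 and 60 min, quenched with ice-cold acetonitrile, and unchanged compound measured by LC−MS/MS. No-NADPH controls; midazolam (1 μM) as phase I control.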

[7] = Intrinsic clearance in human hepatocytes assessed per million cells at 1 uM measured after 90 mins by LC-MS/MS analysis; type: ADME, cell-based, Hepatocyte; details: read-out: CLH
Outline: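 Compound at 1 μM with hepatocytes (1 million cells/mL) in Leibovitz L-15 at 37 °C, in duplicate. Sampled at 0, 10, 20, 30, 60 and 90 min, quenched with ice-cold acetonitrile, centrifuged, and unchanged compound measured by LC−MS/MS. Included 7-ethoxycoumarin and 7-hydroxycoumarin activity controls and cell-free medium controls.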

[8] = Metabolic stability in human lung S9 fraction assessed as compound remaining at 1 uM measured after 60 mins in presence of NADPH by LC-MS/MS analysis; type: ADME; details: read-out: Stability
[9] = Metabolic stability in human plasma assessed as compound remaining at 1 uM measured after 60 mins in presence of NADPH by LC-MS/MS analysis; type: ADME, cell-free; details: read-out: Stability

Row | fraction unbound at 5 h, 5 µM [1] | IC50 [2] | IC50 [3] | Papp A→B at 2 h, 10 µM [4] | Papp B→A at 2 h, 10 µM [5] | microsomal CLint at 1 µM [6] | hepatocyte CLint at 1 µM [7] | remaining at 1 h, 1 µM [8] | remaining at 1 h, 1 µM [9] | Compound
1 | 0.0023 | 0.031 nM | 0.015 nM | 13.2 ×10⁻⁶ cm/s | 68.4 ×10⁻⁶ cm/s | 244 µL/min/mg | 33.2 µL/min/1e6 cells | 59.7% | 88.2% | COc1ccc(S(=O)(=O)N2CCCC[C@H]2C(=O)O[C@@H](Cc2c(Cl)c[n+]([O-])cc2Cl)c2ccc(OC(F)F)c(OCC3CC3)c2)cc1C(=O)N(C)C (relative stereo)
2 |  | 0.0442 nM | 0.31 nM |  |  |  |  |  |  | COCCS(=O)(=O)N1CCC[C@H]1C(=O)O[C@@H](Cc1c(Cl)c[n+]([O-])cc1Cl)c1ccc(OC(F)F)c(OCC2CC2)c1 (relative stereo)
3 |  | 0.176 nM | 0.26 nM |  |  |  |  |  |  | O=C(O[C@@H](Cc1c(Cl)c[n+]([O-])cc1Cl)c1ccc(OC(F)F)c(OCC2CC2)c1)[C@@H]1SCCN1S(=O)(=O)c1ccccc1 (relative stereo)
4 |  | 0.109 nM | 0.4 nM |  |  |  |  |  |  | O=C(O[C@@H](Cc1c(Cl)c[n+]([O-])cc1Cl)c1ccc(OC(F)F)c(OCC2CC2)c1)[C@@H]1CCCN1S(=O)(=O)c1ccccc1 (relative stereo)
5 |  | 0.043 nM | 0.078 nM |  |  |  |  |  |  | COCCS(=O)(=O)N1CCS[C@H]1C(=O)O[C@@H](Cc1c(Cl)c[n+]([O-])cc1Cl)c1ccc(OC(F)F)c(OCC2CC2)c1 (relative stereo)
6 |  | 0.06 nM | 0.34 nM |  |  |  |  |  |  | O=C(O[C@@H](Cc1c(Cl)c[n+]([O-])cc1Cl)c1ccc(OC(F)F)c(OCC2CC2)c1)[C@H]1CCCN1S(=O)(=O)c1ccccc1
7 |  | 0.014 nM | 0.032 nM |  |  |  |  |  |  | COc1cc([C@H](Cc2c(Cl)c[n+]([O-])cc2Cl)OC(=O)[C@@H]2SCCN2S(=O)(=O)c2cccc(C(=O)N(C)C)c2)ccc1OC(F)F (relative stereo)
8 |  | 0.047 nM | 0.047 nM |  |  |  |  |  |  | CN(C)C(=O)c1cccc(S(=O)(=O)N2CCS[C@@H]2C(=O)O[C@@H](Cc2c(Cl)c[n+]([O-])cc2Cl)c2ccc(OC(F)F)c(OCC3CC3)c2)c1

The remaining lines, values behind:

Row | Compound | fraction unbound at 5 h, 5 µM [1] | IC50 [2] | IC50 [3] | Papp A→B at 2 h, 10 µM [4] | Papp B→A at 2 h, 10 µM [5] | microsomal CLint at 1 µM [6] | hepatocyte CLint at 1 µM [7] | remaining at 1 h, 1 µM [8] | remaining at 1 h, 1 µM [9]
9 | CNC(=O)c1cc(S(=O)(=O)N2CCS[C@H]2C(=O)O[C@@H](Cc2c(Cl)c[n+]([O-])cc2Cl)c2ccc(OC(F)F)c(OCC3CC3)c2)cn1C (relative stereo) | 0.0016 | 0.025 nM | 0.03 nM | 1.26 ×10⁻⁶ cm/s | 18.3 ×10⁻⁶ cm/s | 202 µL/min/mg | 47.6 µL/min/1e6 cells | 63.5% | 100%
10 | CN(C)C(=O)c1cccc(S(=O)(=O)N2CSC[C@H]2C(=O)O[C@@H](Cc2c(Cl)c[n+]([O-])cc2Cl)c2ccc(OC(F)F)c(OCC3CC3)c2)c1 | 0.0017 | 0.055 nM | 0.035 nM | 2.8 ×10⁻⁶ cm/s | 4.46 ×10⁻⁶ cm/s | 268 µL/min/mg | 25.9 µL/min/1e6 cells | 52.1% | 94%
11 | COc1ccc(S(=O)(=O)N2CCC[C@H]2C(=O)O[C@@H](Cc2c(Cl)c[n+]([O-])cc2Cl)c2ccc(OC(F)F)c(OCC3CC3)c2)cc1C(=O)N(C)C (relative stereo) | 0.0032 | 0.0351 nM | 0.042 nM | 0.5 ×10⁻⁶ cm/s | 12.5 ×10⁻⁶ cm/s | 365 µL/min/mg | 56.7 µL/min/1e6 cells | 71.6% | 101%
12 | CN(C)C(=O)c1cccc(S(=O)(=O)N2CCS[C@H]2C(=O)O[C@H](Cc2c(Cl)c[n+]([O-])cc2Cl)c2ccc(OC(F)F)c(OCC3CC3)c2)c1 |  | 3.01 nM |  |  |  |  |  |  | 
13 | CN(C)C(=O)c1cccc(C(=O)N2CCS[C@H]2C(=O)O[C@@H](Cc2c(Cl)c[n+]([O-])cc2Cl)c2ccc(OC(F)F)c(OCC3CC3)c2)c1 |  |  | 0.57 nM |  |  |  |  |  | 
14 | COCCC(=O)N1CCS[C@H]1C(=O)O[C@@H](Cc1c(Cl)c[n+]([O-])cc1Cl)c1ccc(OC(F)F)c(OCC2CC2)c1 (relative stereo) |  | 0.028 nM | 0.86 nM |  |  |  |  |  | 
15 | O=C(O[C@@H](Cc1c(Cl)c[n+]([O-])cc1Cl)c1ccc(OC(F)F)c(OCC2CC2)c1)c1ccccc1S(=O)(=O)c1ccccc1 |  | 0.323 nM |  |  |  |  |  |  | 
16 | CN(C)C(=O)c1cccc(S(=O)(=O)N2CCC[C@@H]2C(=O)O[C@@H](Cc2c(Cl)c[n+]([O-])cc2Cl)c2ccc(OC(F)F)c(OCC3CC3)c2)c1 (relative stereo) |  | 0.0533 nM | 0.38 nM |  |  |  |  |  | 
